Laboratory results as given in publication PMC11252382 (Acta Pharmaceutica Sinica. B, 2024).

Experiments:
[1] = test system: primary adult rat cardiomyocytes; assay: Trypan blue staining of dead cells, primary cardiomyocytes + DOX; format: cell-based
[2] = test system: primary adult rat cardiomyocytes; assay: LDH release of primary cardiomyocytes; format: cell-based; details: 12 h
Outline: (§1)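 Cardiomyocytes came from male SD rats (about 280 g), isolated by Langendorff collagenase II/hyaluronidase perfusion and purified by three gravity sedimentations. They were cultured on laminin in M199 with 10% FBS, penicillin-streptomycin and glutamine. Cells were exposed with or without DOX and with or without test compound for 12 h. Cells and supernatant were measured with commercial ATP and LDH-activity kits. Mean ± SEM.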

[3] = test system: primary adult rat cardiomyocytes; assay: Total ROS by DCFH-DA staining, flow cytometry; format: cell-based
DOX-induced HF mice [4] = assay: Survival in acute DOX-induced HF mouse model; format: in vivo, mouse (ICR)
Outline: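 Male ICR mice (about 40 g, 10 weeks) had acute heart failure induced by a single i.p. 15 mg/kg DOX dose. From Day 15 to 28 they were dosed i.p. daily with test compound (50, 100 or 200 mg/kg), cedilanid 150 mg/kg or PBS 10 mL/kg. Deaths were recorded daily, and survival was analysed by Kaplan–Meier.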

DOX-induced HF mice [5] = assay: Serum CK and LDH activity in DOX-induced HF mice; format: in vivo, mouse (ICR); details: glycnsisitin A i.p. daily Days 15–28
Outline: (§2)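 Male ICR mice (about 40 g, 10-week-old, SPF) received a single i.p. DOX dose of 15 mg/kg; heart failure was established by Day 14. On Days 15–28 they were dosed i.p. daily with test compound (50, 100 or 200 mg/kg), cedilanid 150 mg/kg, or PBS 10 mL/kg. Blood was taken 8 h after dosing on Day 29 and spun 4500 rpm, 15 min, 4 °C. Serum CK and LDH activities and BNP and NT-proBNP were measured by kits. Mean ± SEM.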

[6] = test system: myocardium of DOX-treated mice; assay: Myocardial iron content; format: in vivo, mouse; details: with or without glycnsisitin A, ferrozine, 550 nm
Outline: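 Heart tissue from DOX-induced heart-failure mice (± test compound) was homogenised in lysate. Homogenate was mixed 1:1 with permanganate-containing solution A and held 1 h at 60 °C, then cooled. Iron (ferrozine) detection reagent was added for 30 min at room temperature. Absorbance was read at 550 nm and iron content calculated from a standard curve.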

transferrin [7] = assay: Immunoblot of transferrin in heart tissues; format: in vivo, mouse
TFRC [8] = assay: Immunoblot of TFRC in heart tissues; format: in vivo, mouse; details: glycnsisitin A with or without DOX, DOX alone in HF tissue
H9C2 cardiomyocytes = assay: Alamar blue cell viability, DOX-injured H9C2 cardiomyocytes; format: cell-based, rat; details: in vitro model of DOX-induced cardiomyocyte injury
Outline: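 H9C2 cells were grown in DMEM with 10% FBS and penicillin-streptomycin at 37 °C, 5% CO2, then seeded at 5000/well overnight. Cells were co-treated with DOX and test compound for 12 h, then incubated 4 h in medium with 10% alamar blue. Fluorescence was read at ex 530/em 590 nm. Viability = (treated − medium)/(control − medium) × 100; EC50 calculated.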

[9] = test system: primary adult rat cardiomyocytes; assay: Alamar blue assay, DOX-injured primary cardiomyocytes; format: cell-based
Outline: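 Cardiomyocytes came from male Sprague-Dawley rats (~280 g) by Langendorff perfusion with collagenase II/hyaluronidase/BSA and stepwise CaCl2. Cells were purified by three gravity sedimentations and cultured on laminin in M199 with 10% FBS, penicillin-streptomycin and 1% glutamine. DOX-injured cells received test compound, and viability was read by alamar blue.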

[10] = test system: primary adult rat cardiomyocytes; assay: ATP levels of primary cardiomyocytes; format: cell-based; details: 12 h
Outline: as §1

[11] = test system: primary adult rat cardiomyocytes; assay: Mitochondrial ROS by MitoSOX staining; format: cell-based; details: 10 μmol/L glycnsisitin A with 8.6 μmol/L DOX, 6 h, confocal
Outline: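 Primary adult rat cardiomyocytes in glass-bottomed confocal dishes received test compound and/or DOX for 6 h. They were then loaded with MitoSOX Red for 30 min at 37 °C, 5% CO2, in the dark, and washed three times with warm HBSS containing Ca/Mg. Fluorescence was imaged by laser confocal microscopy (ex 396/em 610 nm).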

DOX-induced HF mice [12] = assay: Echocardiography in DOX-induced HF mice; format: in vivo, mouse (ICR); details: compared with cedilanid
Outline: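 Male ICR mice (~40 g, 10 weeks) got a single i.p. DOX 15 mg/kg, with HF established by Day 14. On Day 28, 8 h post-dose, mice were anesthetized with avertin on a 37 °C table. M-mode short-axis scans at papillary level (10 MHz, 10–20 cycles) gave LVAWd.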

DOX-induced HF mice [13] = assay: Heart histology; format: in vivo, mouse (ICR); details: compared with cedilanid
Outline: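 Heart failure was induced in male ICR mice by a single i.p. DOX dose (15 mg/kg). Test compound (50/100/200 mg/kg), cedilanid ([…]) or PBS was then given i.p. daily on Days 15–28. Hearts were collected on Day 29, fixed in 4% paraformaldehyde and sectioned. H&E staining was scored for myocardial histopathology; Masson trichrome was quantified as relative fibrosis area.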

DOX-induced HF mice [14] = assay: BNP and NT-proBNP levels in DOX-induced HF mice; format: in vivo, mouse (ICR); details: compared to DOX-induced HF mice
Outline: as §2

transferrin [15] = biological target: T1, transferrin (Homo sapiens, UniProt P02787); assay: SPR on transferrin-coated CM5 sensor chips; format: binding
T1 sequence (P02787 20-698, species assumed): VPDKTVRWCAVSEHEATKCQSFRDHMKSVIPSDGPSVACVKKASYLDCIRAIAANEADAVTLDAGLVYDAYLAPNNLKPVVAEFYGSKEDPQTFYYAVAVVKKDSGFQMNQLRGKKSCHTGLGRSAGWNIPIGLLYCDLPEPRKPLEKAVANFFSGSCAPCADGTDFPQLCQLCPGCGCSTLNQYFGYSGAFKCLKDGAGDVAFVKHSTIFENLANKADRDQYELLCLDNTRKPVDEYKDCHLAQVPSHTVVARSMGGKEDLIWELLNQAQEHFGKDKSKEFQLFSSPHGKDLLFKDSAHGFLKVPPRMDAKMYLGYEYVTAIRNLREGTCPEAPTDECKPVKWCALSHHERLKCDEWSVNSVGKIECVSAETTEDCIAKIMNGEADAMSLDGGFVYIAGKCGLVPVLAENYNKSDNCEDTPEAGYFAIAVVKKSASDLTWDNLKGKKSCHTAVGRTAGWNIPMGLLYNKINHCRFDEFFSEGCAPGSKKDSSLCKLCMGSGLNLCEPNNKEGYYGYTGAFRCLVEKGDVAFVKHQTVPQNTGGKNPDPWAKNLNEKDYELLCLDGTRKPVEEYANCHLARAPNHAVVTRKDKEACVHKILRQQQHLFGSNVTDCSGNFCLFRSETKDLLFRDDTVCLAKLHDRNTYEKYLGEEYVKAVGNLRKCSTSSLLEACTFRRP
Outline: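 Test compound was flowed over at a range of concentrations and response units recorded. KD was derived by the instrument's evaluation fitting.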

transferrin [16] = biological target: T1, transferrin; assay: Relative mRNA level of transferrin in cardiomyocytes; format: cell-based; details: cultured cardiomyocytes
TFRC [17] = assay: Relative mRNA level of TFRC in cardiomyocytes; format: cell-based; details: cultured cardiomyocytes
transferrin [18] = biological target: T1, transferrin; assay: Protein half-life of transferrin after CHX; format: cell-based; details: compared with control
TFRC [19] = assay: Protein half-life of TFRC after CHX; format: cell-based; details: compared with control
[20] = test system: transferrin–TFRC interaction; assay: Cellular immunoprecipitation of transferrin with TFRC; format: cell-based; details: anti-His immunoprecipitation, blotted anti-transferrin and anti-TFRC
[21] = test system: primary adult rat cardiomyocytes; assay: Iron content of primary cardiomyocytes, TFRC neutralization; format: cell-based; details: glycnsisitin A + DOX; with or without NAb-anti-TFRC pretreatment
Outline: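 Langendorff-isolated adult rat cardiomyocytes in six-well plates were pretreated ± TFRC-neutralizing antibody, then given DOX and test compound. After two PBS washes, cells were lysed 2 h at room temperature on a shaker. Lysate was mixed 1:1 with permanganate-containing solution A and held 1 h at 60 °C, then cooled. Ferrozine iron reagent was added for 30 min at room temperature. A550 was read and iron calculated from a standard curve.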

[22] = test system: primary adult rat cardiomyocytes; assay: LDH activity in supernatant of primary cardiomyocytes, TFRC neutralization; format: cell-based; details: DOX + glycnsisitin A; with or without TFRC block
Outline: (§3)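 Adult cardiomyocytes were isolated from male Sprague-Dawley rats (about 280 g) by Langendorff perfusion with collagenase II and hyaluronidase. They were purified by three gravity sedimentations and cultured on laminin in M199 with 10% FBS, pen-strep and glutamine. Cells were pretreated with TFRC-neutralizing antibody (level not stated), then given DOX ± test compound for 12 h. Cells and supernatant were assayed with commercial LDH-activity or ATP kits. Mean ± SEM.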

[23] = test system: primary adult rat cardiomyocytes; assay: ATP content of primary cardiomyocytes, TFRC neutralization; format: cell-based; details: DOX-injured cardiomyocytes + glycnsisitin A; with or without NAb-anti-TFRC
Outline: as §3

cancer cells = details: clinical limitation; ref [29]; cited from earlier work
HF patients = details: supplementation; ref [8], [9]; cited from earlier work

## COc1cccc2c1C(=O)c1c(O)c3c(c(O)c1C2=O)C[C@@](O)(C(=O)CO)C[C@@H]3O[C@H]1C[C@H](N)[C@H](O)[C@H](C)O1 [DOX, doxorubicin, reference compound]
[1]; 8.6 μmol/L DOX for 24 h, compared with solvent control
  increase in the number of trypan blue-positive cells: approximately fourfold
[2]
  LDH release, DOX alone: elevation in the release of lactate dehydrogenase (LDH)
[3]
  ROS levels, DOX alone: dramatically increased
DOX-induced HF mice [4]; single i.p. 15 mg/kg DOX
  mortality rate: 50%
DOX-induced HF mice [5]
  serum CK activity: markedly increased
  serum LDH activity: markedly increased
[6]
  myocardial iron content: significant loss of iron
Transferrin [7]; DOX-treated mice, immunoblot ratio to GAPDH
  decrease in transferrin expression in heart tissue: over 50%
TFRC [8]
  TFRC level in mouse myocardium: decreased levels of both transferrin and TFRC

## CC(C)[C@@H]1NC(=O)[C@@H]2Cc3ccc(cc3)O[C@H]3C[C@H](NC3=O)C(=O)N3CCC[C@H]3C(=O)N[C@@H](Cc3ccc(O)cc3)C(=O)N[C@@H](C(=O)N[C@@H](C(C)C)C(=O)N2)c2cc(ccc2O)C[C@@H](C(=O)O)NC1=O [Glycnsisitin A]
H9C2 cardiomyocytes
  cardioprotective activity, relative to glycnsisitins B and C: stronger cardioprotective activity than glycnsisitins B and C
[1]; DOX 8.6 μmol/L + glycnsisitin A
  cardiotoxicity / cell death (trypan blue): significantly attenuated the cardiotoxicity induced by DOX and reduced cell death
[9]
  cell survival (alamar blue): proved the primary cell protective function
[2]
  LDH release, DOX + glycnsisitin A: significantly suppressed
[10]; presence vs absence of glycnsisitin A, with DOX
  total ATP levels following DOX induction: a substantial difference was observed
[10]; primary cardiomyocytes without DOX
  total ATP levels, normal conditions: did not have an impact on ATP levels
[11]
  mitochondrial ROS generation: significantly attenuated the excessive generation of mitochondrial ROS
DOX-induced HF mice [4]; 200 mg/kg i.p. daily Days 15–28 after DOX 15 mg/kg i.p.
  overall survival rate: 90%
DOX-induced HF mice [4]; 50, 100, 200 mg/kg i.p. daily Days 15–28 after DOX
  survival rate, dose dependence: increased in a dose-dependent manner
DOX-induced HF mice [12]
  diastolic LV anterior wall diameter (LVAWd): thicker diastolic LV anterior wall diameter
DOX-induced HF mice [13]; H&E
  pathology score: lower pathology score
DOX-induced HF mice [13]; Masson trichrome
  collagen deposition: lesser collagen deposition
DOX-induced HF mice [5]
  serum CK activity: completely reversed
  serum LDH activity: completely reversed
DOX-induced HF mice [14]
  BNP level: lower levels
  NT-proBNP level: lower levels
Transferrin [15]
  Kd: 2410 nM
[6]
  myocardial iron content: effectively restored to normal
Transferrin [7]; regardless of the presence of DOX
  total transferrin level in mouse myocardium: significantly increased the total transferrin levels
TFRC [8]
  TFRC level in mouse myocardium: consistent with the trend observed for TFRC
Transferrin [16]
  transferrin mRNA level: did not affect the mRNA content of transferrin
TFRC [17]
  TFRC mRNA level / transcription: increased the TFRC transcription
Transferrin [18]
  half-life of transferrin protein (in words): could increase the half-life of transferrin protein
TFRC [19]
  TFRC stability (in words): decreased TFRC stability
[20]
  content of immunoprecipitated transferrin: much higher
[21]
  iron content, DOX-treated cardiomyocytes: restored the decline in iron content
[22]
  LDH content in supernatant: much lower
[23]
  ATP production: noticeably augmented ATP production

## C[C@@H](CN1CC(=O)NC(=O)C1)N1CC(=O)NC(=O)C1 [dexrazoxane (DXZ), dexrazoxane]
Cancer cells
  chemotherapy resistance: potential to confer chemotherapy resistance to cancer cells

## ferric derisomaltose [ferric derisomaltose (FDI)]
HF patients
  HF symptoms and rehospitalization: could alleviate HF symptoms and reduce rehospitalization
